Usually IC50 stands for the point on the concentration scale where inhibition reaches its midpoint.

In PubChem BioAssay AID743337 (The Scripps Research Institute Molecular Screening Center, 2014) one finds IC50 data, which are given here for 24 molecules.

In this experiment the target is Disintegrin and metalloproteinase domain-containing protein 17 (Homo sapiens) (UniProt P78536). As to the kind of experiment: concentration-dependent inhibition of human ADAM17 – biochemical, QFRET peptide cleavage, IC50, ADAM17 exosite inhibitor project, late-stage follow-up (AID 743337). Conditions: recombinant ADAM17, QFRET peptide cleavage, fluorescence 3 h. A digest of the protocol: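 signal = fluorescence, ex 359 nm, em 460 nm | assay system = ADAM17 metalloprotease enzyme, cell-free biochemical assay | replicates = triplicate series | times = 30 min compound-enzyme preincubation, then 3 h substrate cleavage, 25 °C | also added = EDANS/DABCYL-quenched DM2 peptide substrate, 2X solution at 20 µM | medium = 50 mM HEPES buffer pH 7.5 with 0.01% Brij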
Chain of Disintegrin and metalloproteinase domain-containing protein 17 (Homo sapiens) (P78536 215-824 limits assumed): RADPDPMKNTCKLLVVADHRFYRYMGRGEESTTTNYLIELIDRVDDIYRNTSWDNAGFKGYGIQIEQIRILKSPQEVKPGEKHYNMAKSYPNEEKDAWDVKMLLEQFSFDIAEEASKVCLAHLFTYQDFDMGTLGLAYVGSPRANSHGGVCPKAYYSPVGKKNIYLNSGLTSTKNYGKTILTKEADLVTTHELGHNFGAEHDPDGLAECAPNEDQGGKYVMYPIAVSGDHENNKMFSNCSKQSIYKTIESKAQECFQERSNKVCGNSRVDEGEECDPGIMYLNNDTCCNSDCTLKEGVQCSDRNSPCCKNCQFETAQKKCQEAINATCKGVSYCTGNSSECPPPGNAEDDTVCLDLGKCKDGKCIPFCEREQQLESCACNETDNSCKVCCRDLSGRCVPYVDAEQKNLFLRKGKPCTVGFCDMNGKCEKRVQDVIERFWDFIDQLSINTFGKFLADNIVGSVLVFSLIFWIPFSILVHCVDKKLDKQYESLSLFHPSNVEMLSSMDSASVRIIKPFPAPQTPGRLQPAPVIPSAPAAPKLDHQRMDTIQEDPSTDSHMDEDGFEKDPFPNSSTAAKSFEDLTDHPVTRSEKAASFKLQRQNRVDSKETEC

Each structure is given as a SMILES string. Calls of active or inactive are those of the source.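 The calls were made as follows: active = IC50 of 10 µM or lower; inactive = IC50 above 10 µM.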

For `O=C(O)CCC(=O)c1c[nH]c2ccccc12`, the IC50 result is “inactive”.
In the case of `O=S(=O)(NCC(Nc1ccc(Cl)cc1)c1ccccc1)c1ccccc1` (centres undefined), the IC50 was > 69.5 µM (inactive).
Take `C=C(C)COc1ccc(-c2[nH]ncc2Oc2cccc(OC)c2)c(O)c1`: the IC50 was > 69.5 µM (inactive).
Turning to `O=C1NC(=O)C(Cc2ccc(Cl)cc2)(c2ccccc2)N1` (centres undefined), the IC50 is 3.76 µM.
On to `Cc1ccc(OCC(O)Cn2c3ccccc3c3ccccc32)cc1` (centres undefined), for which the IC50 is > 69.5 µM (inactive).
With `O=C(Nc1ccc(OCC(F)(F)C(F)F)c(C(F)(F)F)c1)c1ccc(Cl)cc1`, the IC50 was > 69.5 µM (inactive).
As to `CCOc1ccc(NC(=O)CC2SC(=O)N(c3ccccc3)C2=O)cc1` (centres undefined), the IC50 was 7.83 µM.
The result for `Oc1cc2c(cc1C(c1ccc(Cl)c(Cl)c1)N1CCCC1)OCO2` (centres undefined) reads “inactive”; that for `O=C(CN(Cc1cccs1)S(=O)(=O)c1ccc(S(=O)(=O)NC2CCCCC2)cc1)Nc1ccccc1`, > 69.5 µM (inactive); that for `COc1ccc(-c2ccc(-c3noc(-c4cccc(OC)c4)n3)c(OC)n2)cc1`, > 69.5 µM (inactive).
On to `C=C(C)COc1ccc(-c2n[nH]c(C)c2Oc2ccccc2OC)c(O)c1`, for which the IC50 was > 69.5 µM (inactive).
The same measure for `COc1cccc(C(=O)NNC(=O)C(=O)Nc2ccc(C)c(Cl)c2)c1`: > 69.5 µM (inactive).
With `COc1ccc2nc(SCC(=O)Nc3ccc(S(=O)(=O)N4CCCC4)cc3)c(C#N)cc2c1`, the IC50 is > 69.5 µM (inactive).
The result for `CCCCN(Cc1ccccc1)S(=O)(=O)c1cc(Br)cc2c1N(C(C)=O)C(C)C2` (centres undefined) reads > 69.5 µM (inactive); that for `O=C(Nc1ccc(OCC(F)(F)C(F)(F)F)c(C(F)(F)F)c1)c1ccc(Br)cc1`, > 69.5 µM (inactive); that for `Cc1ccc(S(=O)(=O)Nc2ccc(Cl)cc2)cc1NC(=O)c1cc2c(s1)CCCC2`, > 69.5 µM (inactive).
The result for `CCCOC(=O)c1ccc(Oc2cn[nH]c2-c2ccc(OCC)cc2O)cc1` reads > 69.5 µM (inactive).
Take `O=C(Nc1ccc(OCC(F)(F)C(F)(F)F)c(C(F)(F)F)c1)c1ccc(F)cc1`: the IC50 is > 69.5 µM (inactive).
Regarding `Cc1ccc(CC2(c3ccccc3)NC(=O)NC2=O)cc1` (centres undefined), the IC50 entry was “inactive”.
The result for `O=S(=O)(NCC(Nc1ccc(Cl)cc1)c1ccccc1)c1ccc(Cl)cc1` (centres undefined) reads > 69.5 µM (inactive); that for `Cc1csc(-c2cnn(-c3ccccc3)c2NC(=O)c2ccc(C(F)(F)F)cc2)n1`, > 69.5 µM (inactive); that for `C=C(C)COc1ccc(-c2[nH]ncc2Oc2ccc(OC)cc2)c(O)c1`, > 69.5 µM (inactive).
For the molecule `CS(=O)(=O)N(CC(=O)Nc1ccccc1Sc1ccccc1)c1cccc(Br)c1`, the IC50 was > 69.5 µM (inactive).
Take `COc1ccccc1NS(=O)(=O)c1cccc(NC(=O)Nc2ccc(Cl)cc2)c1`: the IC50 was > 69.5 µM (inactive).
